{"data": "Experimental data gathered from unrelated publications"}
{"SMILES": "O=C1C=C(OCc2cn(-c3ccccc3)nn2)C(=O)c2ccccc21", "organism": "Klebsiella pneumoniae", "test": "microbial growth, broth dilution", "test system": "ATCC700603", "measurement": "IC50", "result": "223 µg/mL"}
{"SMILES": "CCOC(=O)c1c(N)csc1-c1cn(-c2ccccc2)nc1-c1ccccc1", "organism": "Klebsiella pneumoniae", "test": "microbial growth, well diffusion", "setting": "100000 µg/mL", "measurement": "inhibition zone", "result": "22 mm"}
{"SMILES": "CC(C)(NC(=O)c1cc2c(F)cc(F)cc2[nH]1)c1cn(Cc2cccc(Cl)c2)nn1", "organism": "Cryptosporidium parvum", "test": "parasite growth, imaging", "test system": "HCT-8", "setting": "11 µM, 72 h, intracellular", "measurement": "inhibition", "result": "~30%"}
{"SMILES": "CCCCS(=O)(=O)Oc1cc(C(C)C)ccc1C", "organism": "Klebsiella pneumoniae", "test": "microbial growth, broth dilution", "test system": "ATCC700603", "measurement": "IC50", "result": "95.5 µg/mL"}
{"SMILES": "O=C(O)CN1C(=O)/C(=C/c2c3ccccc3c(-c3ccc(N(c4ccccc4)c4ccccc4)cc3)c3ccccc23)SC1=S", "organism": "Streptococcus pneumoniae", "test": "microbial growth, broth dilution", "test system": "ATCC49619", "measurement": "MIC", "result": "> 1000 µg/mL"}
{"SMILES": "Nc1ncnc2c1ncn2[C@H]1C[C@H](O)[C@@H](COP(=O)(O)O)O1", "organism": "Cryptosporidium parvum", "test": "parasite growth, imaging", "test system": "HCT-8", "setting": "1 mM, 24 h, intracellular", "measurement": "activity vs control", "result": "96.7%"}
{"SMILES": "COc1ccc(-n2cc(COC3=CC(=O)c4ccccc4C3=O)nn2)cc1", "organism": "Klebsiella pneumoniae", "test": "microbial growth, broth dilution", "test system": "ATCC700603", "measurement": "IC50", "result": "137 µg/mL"}
{"SMILES": "Cc1ncc(CO)c(C(=O)O)c1O", "organism": "Cryptosporidium parvum", "test": "parasite growth, imaging", "test system": "HCT-8", "setting": "1 mM, 24 h, intracellular", "measurement": "activity vs control", "result": "105%"}
{"SMILES": "O=C1NC(=S)S/C1=C\\c1ccc(-c2ccc(N(c3ccccc3)c3ccccc3)cc2)cc1", "organism": "Streptococcus pneumoniae", "test": "microbial killing, broth dilution", "test system": "ATCC49619", "measurement": "MBC", "result": "> 1000 µg/mL"}
{"SMILES": "Cc1ccc2cc[nH]c2c1", "organism": "Cryptosporidium parvum", "test": "parasite growth", "test system": "HCT-8", "setting": "24 h, intracellular", "measurement": "EC50", "result": "310 µM"}
{"SMILES": "O=C(Nc1ccccc1-c1ccc(F)c(F)c1)c1nccnc1C(F)(F)F", "organism": "Alternaria kikuchiana", "test": "microbial growth", "measurement": "EC50", "result": "0.058 µg/mL"}
{"SMILES": "O=C(O)CCc1ccc(O)cc1", "organism": "Cryptosporidium parvum", "test": "parasite growth, imaging", "test system": "HCT-8", "setting": "1 mM, 24 h, intracellular", "measurement": "activity vs control", "result": "90.5%"}
{"SMILES": "CC(C)(NC(=O)c1cc2c(F)cc(F)cc2[nH]1)c1cn(Cc2ccc(Cl)c(Cl)c2)nn1", "organism": "Cryptosporidium parvum", "test": "parasite growth, imaging", "test system": "HCT-8", "setting": "11 µM, 72 h, intracellular", "measurement": "inhibition", "result": "~30%"}
{"SMILES": "O=C1NC(=S)N/C1=C\\c1c2ccccc2c(-c2ccc(N(c3ccccc3)c3ccccc3)cc2)c2ccccc12", "organism": "Streptococcus pneumoniae", "test": "microbial growth, broth dilution", "test system": "ATCC49619", "measurement": "MIC", "result": "> 1000 µg/mL"}
{"SMILES": "NCCCCNCCCN", "organism": "Cryptosporidium parvum", "test": "parasite growth, imaging", "test system": "HCT-8", "setting": "1 mM, 24 h, intracellular", "measurement": "activity vs control", "result": "100%"}
{"SMILES": "Cc1ccc(-c2nn(-c3ccccc3)cc2C=c2sc(=CC#N)[nH]c2=O)cc1", "organism": "Klebsiella pneumoniae", "test": "microbial growth, well diffusion", "setting": "100000 µg/mL", "measurement": "inhibition zone", "result": "16 mm"}
{"SMILES": "O=c1[nH]cnc2nc[nH]c12", "organism": "Cryptosporidium parvum", "test": "parasite growth, imaging", "test system": "HCT-8", "setting": "1 mM, 24 h, intracellular", "measurement": "activity vs control", "result": "106%"}
{"SMILES": "O=S(=O)(Oc1cccc2cccnc12)c1ccccc1", "organism": "Klebsiella pneumoniae", "test": "microbial growth, broth dilution", "test system": "ATCC700603", "measurement": "IC50", "result": "340 µg/mL"}
{"SMILES": "CCOC(=O)C=c1[nH]c(=O)c(=Cc2cn(-c3ccccc3)nc2-c2ccc(C)cc2)s1", "organism": "Klebsiella pneumoniae", "test": "microbial growth, well diffusion", "setting": "100000 µg/mL", "measurement": "inhibition zone", "result": "13 mm"}
{"SMILES": "O=C(O)CN1C(=O)/C(=C/c2ccc(-c3ccc(N(c4ccccc4)c4ccccc4)cc3)c3ccccc23)NC1=S", "organism": "Streptococcus pneumoniae", "test": "microbial growth, broth dilution", "test system": "ATCC49619", "measurement": "MIC", "result": "> 1000 µg/mL"}
{"SMILES": "O=S(=O)(Oc1cccc2cccnc12)c1cccs1", "organism": "Klebsiella pneumoniae", "test": "microbial growth, broth dilution", "test system": "ATCC700603", "measurement": "IC50", "result": "443 µg/mL"}
{"SMILES": "NCCCCN", "organism": "Cryptosporidium parvum", "test": "parasite growth, imaging", "test system": "HCT-8", "setting": "1 mM, 24 h, intracellular", "measurement": "activity vs control", "result": "110%"}
{"SMILES": "O=C1C=C(OCc2cn(-c3ccc(Cl)cc3)nn2)C(=O)c2ccccc21", "organism": "Klebsiella pneumoniae", "test": "microbial growth, broth dilution", "test system": "ATCC700603", "measurement": "IC50", "result": "348 µg/mL"}
{"SMILES": "CNCC(=O)O", "organism": "Cryptosporidium parvum", "test": "parasite growth, imaging", "test system": "HCT-8", "setting": "1 mM, 24 h, intracellular", "measurement": "activity vs control", "result": "98%"}
{"SMILES": "O=C1NC(=S)N/C1=C\\c1ccc(-c2ccc(N(c3ccccc3)c3ccccc3)cc2)c2ccccc12", "organism": "Streptococcus pneumoniae", "test": "microbial killing, broth dilution", "test system": "ATCC49619", "measurement": "MBC", "result": "> 1000 µg/mL"}
{"SMILES": "Cc1c(NC(=O)CC2=NC(=O)CS2)c(=O)n(-c2ccccc2)n1C", "organism": "Klebsiella pneumoniae", "test": "microbial killing, broth dilution", "measurement": "MBC", "result": "0.5 µg/mL"}
{"SMILES": "O=C(O)CN1C(=O)/C(=C/c2ccc(-c3ccc(N(c4ccccc4)c4ccccc4)cc3)c3ccccc23)SC1=S", "organism": "Streptococcus pneumoniae", "test": "microbial killing, broth dilution", "test system": "ATCC49619", "measurement": "MBC", "result": "> 1000 µg/mL"}
{"SMILES": "N#CC(=Cc1cn(-c2ccccc2)nc1-c1ccccc1)C1=NC(=O)CS1", "organism": "Klebsiella pneumoniae", "test": "microbial killing, broth dilution", "measurement": "MBC", "result": "0.25 µg/mL"}
{"SMILES": "CC(C)(NC(=O)c1cc2c(Cl)cc(Cl)cc2[nH]1)c1cn(Cc2ccc(Cl)c(Cl)c2)nn1", "organism": "Cryptosporidium parvum", "test": "parasite growth, imaging", "test system": "HCT-8", "setting": "11 µM, 72 h, intracellular", "measurement": "inhibition", "result": "> 60%"}
{"SMILES": "O=C1NC(=S)S/C1=C\\c1ccc(-c2ccc(N(c3ccccc3)c3ccccc3)cc2)c2ccccc12", "organism": "Streptococcus pneumoniae", "test": "microbial killing, broth dilution", "test system": "ATCC49619", "measurement": "MBC", "result": "> 1000 µg/mL"}
{"SMILES": "Fc1ccc(-n2cc(COc3cccc4cccnc34)nn2)cc1", "organism": "Klebsiella pneumoniae", "test": "microbial growth, broth dilution", "test system": "ATCC700603", "measurement": "IC50", "result": "1230 µg/mL"}
{"SMILES": "O=C(O)CN1C(=O)/C(=C/c2ccc(-c3ccc(N(c4ccccc4)c4ccccc4)cc3)cc2)NC1=S", "organism": "Streptococcus pneumoniae", "test": "microbial killing, broth dilution", "test system": "ATCC49619", "measurement": "MBC", "result": "125 µg/mL"}
{"SMILES": "Cc1ccc(-n2cc(COc3cccc4cccnc34)nn2)cc1", "organism": "Klebsiella pneumoniae", "test": "microbial growth, broth dilution", "test system": "ATCC700603", "measurement": "IC50", "result": "268 µg/mL"}
